HKDC1 act: HKDC1 hexokinase activators, primary screen, biochemical, fluorescence, uHTS. recombinant HKDC1, G6PDH/diaphorase resazurin fluorescence; hits give low values. activity change, negative = activation, % at 20 µM. hit rate 0.056% among 340,000. AID 493187, 2011;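 active = activation of 40% or more at 20 µM, a change of -40% or lower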
Target sequence (Q2TB90 whole entry, looked up): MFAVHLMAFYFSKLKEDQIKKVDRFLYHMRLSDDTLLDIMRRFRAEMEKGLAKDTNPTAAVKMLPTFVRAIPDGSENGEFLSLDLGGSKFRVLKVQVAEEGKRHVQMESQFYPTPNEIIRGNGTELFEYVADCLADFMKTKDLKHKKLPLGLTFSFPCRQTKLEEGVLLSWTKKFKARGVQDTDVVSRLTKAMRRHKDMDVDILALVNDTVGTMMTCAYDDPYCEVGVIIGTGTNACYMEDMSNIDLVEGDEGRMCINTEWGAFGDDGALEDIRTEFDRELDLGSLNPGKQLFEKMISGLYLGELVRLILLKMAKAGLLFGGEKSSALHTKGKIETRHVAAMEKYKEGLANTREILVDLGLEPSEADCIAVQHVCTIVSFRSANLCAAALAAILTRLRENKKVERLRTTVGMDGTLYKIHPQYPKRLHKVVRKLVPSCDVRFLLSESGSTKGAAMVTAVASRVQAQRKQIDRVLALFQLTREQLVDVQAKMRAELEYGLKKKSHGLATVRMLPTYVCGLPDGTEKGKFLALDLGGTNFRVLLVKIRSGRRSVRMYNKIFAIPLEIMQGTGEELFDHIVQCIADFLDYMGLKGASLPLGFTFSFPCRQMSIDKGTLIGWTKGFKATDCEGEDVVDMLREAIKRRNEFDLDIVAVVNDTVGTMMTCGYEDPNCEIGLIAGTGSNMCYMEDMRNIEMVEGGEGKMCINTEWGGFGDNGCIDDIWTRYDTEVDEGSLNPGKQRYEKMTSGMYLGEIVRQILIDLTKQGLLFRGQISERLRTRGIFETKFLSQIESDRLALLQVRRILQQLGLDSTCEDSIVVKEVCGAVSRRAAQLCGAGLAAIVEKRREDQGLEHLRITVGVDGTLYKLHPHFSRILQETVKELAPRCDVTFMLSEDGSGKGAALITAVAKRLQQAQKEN
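Signal: coupled resazurin-to-resorufin fluorescence, Ex 525/Em 613 nm. Test system: in-house human HKDC1 enzyme, G6PDH and diaphorase coupling enzymes. Quantity: HKDC1 5 µg/mL. Timing: 90 min reaction at room temperature, dark.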
Numbers without * were called inactive. A selection follows.

SMILES | HKDC1 act
O=C(CNC(=O)/C=C/c1ccco1)N=Nc1c(O)[nH]c2ccccc12 | 50.7
[S-]c1nnc(-c2ccc(Br)cc2)n1-c1ccccc1.[Zn+2] | 48.9
COc1cc(N(C)C)ccc1C=c1c2ccccc2n2c1cc(-c1ccccc1)[n+]2C | 41.3
COc1cc(/C=C2\SC(=O)N(c3cccc(Cl)c3)C2=O)cc([N+](=O)[O-])c1O | 51.5
Cc1onc(C(=O)Nc2ccc(OC(F)(F)F)cc2)c1[N+](=O)[O-] | 79.1
CC(=O)NC1=C(N(C)C2CCS(=O)(=O)C2)C(=O)c2ccccc2C1=O (centres undefined) | 39.4
COC(=O)c1cc(=O)n(Cc2ccc(OC)cc2)c(=NCc2ccc(OC)cc2)s1 | -43.4*
NC(=S)N=Nc1c(O)cc(O)c2[nH]c(=O)ccc12 | 35.2
O=C1C(Cl)=C(N2CCC(C(=O)O)CC2)C(=O)c2ccccc21 | 49.6
CCn1c2ccccc2c2nc3cc(S(=O)(=O)N4CCOCC4)ccc3nc21 | -60.6*
O=C(OCn1ncc(Cl)c(Cl)c1=O)c1ccc(C(F)(F)F)cc1 | 46.0
CC1CCCN(C(=O)COC(=O)c2cc([N+](=O)[O-])ccc2N2CCOCC2)C1 (centres undefined) | 41.3
O=C(CCc1ccccc1)NCC(=O)N/N=C/c1ccc(O)cc1O | -43.3*
CCN1CCN(c2cc3c(nn2)Oc2ccccc2N3C)CC1 | -43.8*
COc1ccc(CN2C(=O)c3cccnc3C2Nc2cc(Cl)ccc2OC)cc1 (centres undefined) | 51.7
O=C(O)c1ccc(S(=O)(=O)/N=C2\C=C(Nc3ccccc3F)C(=O)c3ccccc32)cc1 | 80.6
CCCc1nc2c(c(=O)c3ccccc3n2C)c(=O)n1-c1ccc(F)cc1 | 51.1
CC(=O)Nc1ccc2cc3ccc(NC(C)=O)cc3nc2c1 | 42.5
NC1=C(Cl)C(=O)c2ccc(S(N)(=O)=O)cc2C1=O | -133.9*
O=S(=O)(c1ccc(NC(=S)NN=C(Cc2ccccc2)Cc2ccccc2)cc1)N1CCOCC1 | -47.1*
COc1ccc(-n2c(C)cc(C(=O)CCl)c2C)cc1 | 35.2
O=C1C(=C(I)I)c2ccccc2-c2ccccc21 | 60.7
S=C1Cc2ccccc2N1 | -302.6*
O=C(N/N=C/c1ccc(O)cc1O)/C(=C/c1ccccc1)CCO | -40.1*
CC(CCC(C)C(C)(C)C)[C@@H]1CC[C@H]2C3C[C@H](OS(O)(=S)=S)[C@H]4C[C@H](OS(O)(=S)=S)[C@@H](OS(O)(=S)=S)C[C@]4(C)[C@H]3CC[C@]12C (some centres undefined) (tested in a mixture with another compound) | 81.2
SMILES | HKDC1 act
O=C(O)CN1C(=O)/C(=C2\C(=O)N(Cc3ccccc3Cl)c3ccccc32)SC1=S | 51.3
O=C1C=C(Nc2ccccc2C(=O)O)c2ccccc2C1=O | 45.8
CC(=O)N1c2ccc(Cl)cc2C2C=CCC2C1c1cccc2ccccc12 (centres undefined) | 42.5
Nc1nc(-c2cccc(Br)c2)cs1 | -65.1*
O=C(O)c1ccc2c(=O)n(-c3ccccc3)c(=S)[nH]c2c1 | 84.2
CN(C)c1ccc2nc3ccc(=[N+](C)C)cc-3sc2c1 | 35.6
c1ccc2oc(C3=NNC(=NC4CC4)SC3)cc2c1 | -46.7*
CC(=O)C1=C(c2cccc([N+](=O)[O-])c2)N(C(C)=O)n2c(C)nnc2S1 | -307.8*
CC(=O)n1cc(N(C(=O)CCl)c2ccc(C)cc2)c2ccccc21 | 40.8
O=C(NN1CCOCC1)c1ccc(Cl)c([N+](=O)[O-])c1 | 36.5
NC(=NCCCCCCN=C(N)/N=C(\N)Nc1ccc(Cl)cc1)/N=C(\N)Nc1ccc(Cl)cc1 | 53.2
CCN(CC)c1ccc(NC(=O)c2ccccc2Br)cc1S(=O)(=O)Nc1ccccc1OC | -43.5*
O=C(N/N=C/c1ccc[nH]1)c1sc2ccccc2c1Cl | -41.5*
CCOc1ccc(N)c(SSc2cc(OCC)ccc2N)c1 | -41.9*
COC(=O)c1cc(C)nc2c1C(=O)C(=O)C=C2N1CCOCC1 | 68.1
NC(CSC(c1ccccc1)(c1ccccc1)c1cccc2ccccc12)C(=O)O (centres undefined) | 35.4
O=C1c2ccc3c4c(ccc(c24)C(=O)N1c1ccc(O)cc1)C(=O)N(c1ccc(O)cc1)C3=O | 55.8
COP(=O)(OC)c1ccc(NCc2cc(O)ccc2O)cc1 | 42.7
Cc1ccc(S(=O)(=O)Nc2c(O)ccc3ccccc23)cc1 | 38.1
COc1cccc(-n2c(N)c(C(=O)Nc3c(C)n(C)n(-c4ccccc4)c3=O)c3nc4ccccc4nc32)c1 | 35.7
CC(C)c1ccc(S(=O)(=O)/N=C2/C=C(Sc3ncn[nH]3)C(=O)c3ccccc32)cc1 | 63.9
O=C1C=CC(=O)C(C2=C3C(=O)N(CCc4ccccc4)CC(=O)N3CCC2)=C1 | 63.1
COC(=O)c1ccc2c(c1)C(C)(C)C(/C=C/c1ccccc1O)=[N+]2C | 38.3
Cc1ccccc1Nc1nc(N)nc(CSc2nnc3sc4ccccc4n23)n1 | 35.9
COc1ccc2cc(/C=N/NC(=O)c3c(Cl)cnn3C)c(Cl)nc2c1 | -74.9*
SMILES | HKDC1 act
O=C(CN1CCCc2ccccc21)N/N=C/c1ccc(O)cc1O | -43.3*
CCc1ccc(S(=O)(=O)/N=C2/C=C(Sc3ncn[nH]3)C(=O)c3ccccc32)cc1 | 71.3
Cn1nccc1C(=O)N1CCN(c2cccc(Cl)c2)CC1 | 38.7
COc1ccc(-c2csc(Nc3ccc(S(N)(=O)=O)cc3)n2)cc1 | -41.5*
CC(C)c1nc2oc3c(NCC4CCCO4)ncnc3c2c2c1COC(C)(C)C2 (centres undefined) | 40.0
Oc1ccc(O)c(Cc2nc3ccccc3s2)c1 | 45.4
COc1ccc2c(c1)/C(=C\c1cccc(/C=C3/C(=O)Nc4ccc(OC)cc43)n1)C(=O)N2 | 36.7
Cc1cc(C)c(S(=O)(=O)/N=C2/C=C(SCC(=O)O)C(=O)c3ccccc32)cc1C | 51.1
CC(=NNC(=S)N1CC2CCC(CC2)C1)c1ccncn1 | -54.1*
O=C(O)CCCN1C(=O)/C(=C\C(Cl)=C\c2ccccc2)SC1=S | 43.6
CC1(OC(=O)CCc2ccccc2)C(=O)C=C2C=C(c3ccc(C#N)cc3)N(Cc3ccccc3)C=C2C1=O (centres undefined) | 36.4
CCc1ccc(S(=O)(=O)/N=C2\C=C(Nc3ccc(C(=O)O)cc3)C(=O)c3ccccc32)cc1 | 53.7
NC(=O)[C@H]1CC2(CC(c3cccc(NC(=O)[C@H]4CCC(=O)N4)c3)=NO2)CN1C(=O)c1ccccc1 (some centres undefined) | 38.8
O=C(CSc1nnc(CCCN2C(=O)c3cccc4cccc(c34)C2=O)n1-c1ccccc1)N1CCCCC1 | 36.6
Cc1nc(COC(=O)c2cc(O)c3ccccc3c2O)cs1 | 60.5
CCc1ccc(S(=O)(=O)NCCc2cn3ccccc3n2)s1 | 39.4
CC(=NNC(=S)N1CC2CCC(CC2)C1)c1cccc(C)n1 | -46.5*
CCc1nc2sc3c(=O)[nH]cnc3c2c2c1CSC(C)(C)C2 | 37.4
O=C(COc1ccccc1/C=C\c1[nH]c(=O)[nH]c(=O)c1[N+](=O)[O-])Nc1ccccc1 | 39.6
CCOc1ccc(CCNC(=O)c2ccc3c(=O)[nH]c4c(C(=O)NC(C)C)sc(=S)n4c3c2)cc1 | 40.6
Cc1ccc(S(=O)(=O)/N=C2\C=C(Nc3cccc(C(=O)O)c3)C(=O)c3ccccc32)cc1 | 44.7

Assay outcomes: PubChem, Sanford-Burnham Center for Chemical Genomics
